Measurements taken from ChEMBL document CHEMBL4014276, “Diphenylurea derivatives for combating methicillin- and vancomycin-resistant Staphylococcus aureus” (Eur J Med Chem, 2017).
≈ marks a conversion by molar mass, not a printed value. Calls of active or inactive are those of the source. The rule behind the calls is not given here.

Experiments:
Staphylococcus aureus [1] = test: Antibacterial activity against methicillin-resistant Staphylococcus aureus USA100 NRS382 clinical isolate after 20 hrs by broth microdilution method; type: functional; details: USA100 NRS382, 20 h
How it was run: (§1)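 CLSI broth microdilution in cation-adjusted Mueller Hinton broth; compounds serially diluted, triplicate samples; 37 °C, 20 h. MIC read visually as lowest concentration with no visible growth; mean of triplicate determinations reported.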

Staphylococcus aureus [2] = test: Bactericidal activity against methicillin-resistant Staphylococcus aureus USA200 NRS383 clinical isolate after 18 hrs by broth microdilution method; type: functional; details: USA200 NRS383, 18 h
How it was run: (§2)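 From MIC wells without visible growth, 5 uL spotted onto Tryptic soy agar, incubated 37 °C for at least 18 h; MBC taken as lowest concentration giving 99.9% growth inhibition.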

[3] = Apparent permeability across basolateral to apical side in human Caco2 cells at 10 uM after 2 hrs by LC-MS/MS method; type: ADME, cell-based; details: Caco-2
Staphylococcus aureus [4] = test: Antibacterial activity against vancomycin-resistant Staphylococcus aureus VRSA4 after 20 hrs by broth microdilution method; type: functional; details: VRSA4, 20 h; how it was run: as §1
[5] = Half life in human liver microsomes in presence of NADPH by LC-MS/MS method; type: ADME, microsome
Staphylococcus aureus [6] = test: Antibacterial activity against methicillin-resistant Staphylococcus aureus USA300 NRS384 clinical isolate preincubated followed by bacterial subculturing for 2 weeks; type: functional
Staphylococcus aureus [7] = test: Antibacterial activity against methicillin-resistant Staphylococcus aureus USA100 NRS382 clinical isolate preincubated followed by bacterial subculturing for 2 weeks; type: functional
J774 = test: Cytotoxicity against mouse J774 cells up to 16 ug/ml after 24 hrs by MTS assay; type: cell-based; details: j774, 24 h
How it was run: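 Murine macrophages cultured in DMEM plus 10% FBS, 37 °C, 5% CO2; compounds at 8, 16, 32, 64 µg/mL in triplicate for 24 h against DMSO-matched controls. MTS reagent 4 h, read at OD490. Viability as % of DMSO control (triplicate mean ± SD); one-way ANOVA, Dunnett's post hoc, P < 0.05.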

Staphylococcus aureus [8] = test: Bactericidal activity against methicillin-resistant Staphylococcus aureus USA300 NRS384 clinical isolate after 18 hrs by broth microdilution method; type: functional; details: USA300 NRS384, 18 h; how it was run: as §2
[9] = Cmax in naive Sprague-Dawley rat at 50 mg/kg ,po administered via gavage by LC-MS/MS method; type: ADME, organism-based; design: dose 50 mg/kg, route oral; details: in vivo
How it was run: (§3)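 Male naïve rats, three animals; single oral gavage dose in 5% ethanol, 45% PEG 400, 50% water. Blood drawn into EDTA-K2 tubes over 24 h post dose; plasma protein-precipitated with acetonitrile, parent quantified by LC/MS/MS.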

HaCaT = test: Cytotoxicity against human HaCaT cells up to 64 ug/ml after 2 hrs by MTS assay; type: cell-based
How it was run: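 Keratinocytes grown in DMEM with 10% FBS at 37 °C, 5% CO2; exposed in triplicate to 8, 16, 32 and 64 µg/mL for 2 h. DMSO-matched controls. MTS added for 4 h, absorbance at 490 nm. Viability expressed as % of DMSO-treated cells (mean of triplicate ± SD); one-way ANOVA with Dunnett's test, P < 0.05.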

Staphylococcus aureus [10] = test: Bactericidal activity against methicillin-resistant Staphylococcus aureus USA400 infected in mouse J774 cells assessed as reduction in colony forming units at 16 ug/ml after 24 hrs by time kill assay relative to control; design: scale not given: the % may be the effect or the level left
Staphylococcus aureus [11] = test: Bactericidal activity against methicillin-resistant Staphylococcus aureus USA400 assessed as time required to reduce log10CFU of bacterial load at 4 times MIC by time kill assay; type: functional
Staphylococcus aureus [12] = test: Bactericidal activity against vancomycin-resistant Staphylococcus aureus VRSA10 after 18 hrs by broth microdilution method; type: functional; details: VRSA10, 18 h; how it was run: as §2
[13] = Terminal elimination rate constant in naive Sprague-Dawley rat at 50 mg/kg ,po administered via gavage by LC-MS/MS method; type: ADME, organism-based; details: in vivo, read-out: LZ (converted); how it was run: as §3
Staphylococcus aureus [14] = test: Bactericidal activity against methicillin-resistant Staphylococcus aureus USA400 infected in mouse J774 cells assessed as reduction in colony forming units at 16 ug/ml after 4 hrs by time kill assay relative to control; type: functional; design: scale not given: the % may be the effect or the level left
How it was run: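 J774 murine macrophages in DMEM/10% FBS infected with MRSA USA400 at MOI ~100:1 for 1 h, extracellular bacteria killed with gentamicin 50 µg/mL; treated at 16 µg/mL in triplicate; after 4, 8 or 24 h cells washed, lysed with 0.1% Triton X-100, plated for CFU; percent reduction versus untreated, t-test.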

Staphylococcus aureus [15] = test: Bactericidal activity against methicillin-resistant Staphylococcus aureus USA400 NRS123 clinical isolate after 18 hrs by broth microdilution method; type: functional; details: USA400 NRS123, 18 h; how it was run: as §2
Staphylococcus aureus [16] = test: Bactericidal activity against methicillin-resistant Staphylococcus aureus USA100 NRS382 clinical isolate after 18 hrs by broth microdilution method; type: functional; details: USA100 NRS382, 18 h; how it was run: as §2
[17] = Intrinsic clearance in human liver microsomes in absence of NADPH by LC-MS/MS method; type: ADME, microsome; details: read-out: CLH
[18] = Half life in human liver microsomes in absence of NADPH by LC-MS/MS method; type: ADME, microsome
Staphylococcus aureus [19] = test: Antibacterial activity against methicillin-resistant Staphylococcus aureus USA400 infected in Caenorhabditis elegans AU37 harboring (sek-1(km4);glp-4(bn2)I) mutant assessed as reduction in colony forming units at 10 ug/ml after 20 hrs by microscopic method relative to control; type: functional; design: scale not given: the % may be the effect or the level left
How it was run: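 C. elegans AU37 L4/adult worms infected on MRSA USA400 lawn 6 h, washed in M9; 15-25 worms per well treated with 10 µg/mL in triplicate for 20 h, PBS negative control; worms lysed with silicon carbide, plated on TSA with 5 µg/mL nalidixic acid, 37 °C 18 h; CFU per worm, Student's t-test with Holm-Sidak correction.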

Staphylococcus aureus [20] = test: Antibacterial activity against methicillin-resistant Staphylococcus aureus USA200 NRS383 clinical isolate after 20 hrs by broth microdilution method; type: functional; details: USA200 NRS383, 20 h; how it was run: as §1
Staphylococcus aureus [21] = test: Antibacterial activity against methicillin-resistant Staphylococcus aureus USA400 NRS123 clinical isolate after 20 hrs by broth microdilution method; type: functional; details: USA400 NRS123, 20 h; how it was run: as §1
Staphylococcus aureus [22] = test: Antibacterial activity against Staphylococcus aureus RN4220 NRS107 clinical isolate after 20 hrs by broth microdilution method; type: functional; details: RN4220 NRS107, 20 h; how it was run: as §1
[23] = Intrinsic clearance in human liver microsomes in presence of NADPH by LC-MS/MS method; type: ADME, microsome; details: read-out: CLH
Staphylococcus aureus [24] = test: Antibacterial activity against methicillin-resistant Staphylococcus aureus USA400 NRS123 clinical isolate preincubated followed by bacterial subculturing for 2 weeks; type: functional
[25] = Total AUC in naive Sprague-Dawley rat at 50 mg/kg ,po administered via gavage by LC-MS/MS method; type: ADME, organism-based; design: dose 50 mg/kg, time AUCmax, route oral; details: in vivo; how it was run: as §3
Staphylococcus aureus [26] = test: Antibacterial activity against methicillin-resistant Staphylococcus aureus USA200 NRS383 clinical isolate preincubated followed by bacterial subculturing for 2 weeks; type: functional
Staphylococcus aureus [27] = test: Bactericidal activity against methicillin-resistant Staphylococcus aureus USA400 NRS123 clinical isolate assessed as disruption of bacterial membrane by measuring leakage of 260 nM absorbing material at 5 times MIC after 30 mins by spectrophotometric method; type: functional

Structure (SMILES): C/C(=N\NC(=N)N)c1ccc(NC(=O)Nc2ccc(OC3CCCCCC3)cc2)cc1
- MIC (Staphylococcus aureus [1]): 2 µg/mL (≈ 4.73 µM)
- MBC (Staphylococcus aureus [2]): 4 µg/mL (≈ 9.47 µM)
- Papp B→A at 2 h, 10 µM [3]: 51.9 ×10⁻⁶ cm/s
- MIC (Staphylococcus aureus [4]): 2 µg/mL (≈ 4.73 µM)
- half-life [5]: 1.14 h
- Activity (Staphylococcus aureus [6]): Active
- Activity (Staphylococcus aureus [7]): Active
- Activity (J774): Non-Toxic
- MBC (Staphylococcus aureus [8]): 4 µg/mL (≈ 9.47 µM)
- Cmax [9]: 16.3 ng/mL
- Activity (HaCaT): Non-Toxic
- Activity (Staphylococcus aureus [10]): 69%
- Time (Staphylococcus aureus [11]): <=4 hr
- MBC (Staphylococcus aureus [12]): 8 µg/mL (≈ 18.9 µM)
- k el [13]: 1.25e-05 s⁻¹
- Activity (Staphylococcus aureus [14]): 5%
- MBC (Staphylococcus aureus [15]): 4 µg/mL (≈ 9.47 µM)
- MBC (Staphylococcus aureus [16]): 4 µg/mL (≈ 9.47 µM)
- microsomal CLint [17]: 42.9 µL/min/mg
- half-life [18]: 0.897 h
- Activity (Staphylococcus aureus [19]): >50%
- MIC (Staphylococcus aureus [20]): 2 µg/mL (≈ 4.73 µM)
- MIC (Staphylococcus aureus [21]): 4 µg/mL (≈ 9.47 µM)
- MIC (Staphylococcus aureus [22]): 2 µg/mL (≈ 4.73 µM)
- microsomal CLint [23]: 33.9 µL/min/mg
- Activity (Staphylococcus aureus [24]): Active
- AUC [25]: 384 ng·h/mL
- Activity (Staphylococcus aureus [26]): Active
- Activity (Staphylococcus aureus [27]): inactive
